Values joined by “and” are separate entries in the source; they are usually repeats but may differ in a detail not shown here. Equal entries are not always repeated.
Key:
Format in all cases: toxicity, cell-based
U2OS = assay: Multiplex assay against U2OS; settings: human
Summary of the method: (§1)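 Imaging took place on a CQ1 microscope at 37°C and 5% CO2 once compound had been added to live cells stained at seeding with Hoechst33342, BioTracker Green Microtubule Cytoskeleton Dye, MitoTracker Red and Annexin V Alexa Fluor 680. CellPathfinder machine-learning gating classed cells as Hoechst high-intensity objects or normal cells, classed normal cells as having healthy, pyknosed or fragmented nuclei, and classed pyknosed cells as mitotic or apoptotic. Tubulin, mitochondrial-mass and membrane-permeability phenotypes are per cents of the healthy-nucleus cells.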

Fibroblast = assay: Multiplex assay against human fibroblast; summary of the method: as §1
HEK-293T = assay: Multiplex assay against HEK293T; settings: human; summary of the method: as §1
[1] = 12 h, 1 µM, compound concentration 1 uM
[2] = 12 h, 10 µM, compound concentration 10 uM
[3] = 24 h, 1 µM, compound concentration 1 uM
[4] = 24 h, 10 µM, compound concentration 10 uM
[5] = 48 h, 1 µM, compound concentration 1 uM
[6] = 48 h, 10 µM, compound concentration 10 uM

## OCCCNc1cc(-c2ccnc(Nc3cccc(Cl)c3)n2)ccn1
U2OS; [1]
  Population Apoptotic (%): 88% and 80%
  Population Fragmented Nuclei (%): 38% and 27%
  Population Healthy Nuclei (%): 52% and 51%
  Population Hoechst High Intensity Objects (%): 3% and 5%
  Population Membrane Permeable-Phenotype (%): 8% and 10%
  Population Mitotic Cells (%): 11% and 20%
  Population Normal (%): 97% and 94%
  Population Pyknosed Nuclei (%): 9% and 20%
  Population Tubulin-Different-Phenotype (%): 4% and 5%
  Total Cell Count: 200 and 76
U2OS; [2]
  Population Apoptotic (%): 85% and 91%
  Population Fragmented Nuclei (%): 37% and 24%
  Population Healthy Nuclei (%): 56% and 64%
  Population Hoechst High Intensity Objects (%): 4% and 10%
  Population Membrane Permeable-Phenotype (%): 46% and 47%
  Population Mitochondria Different-Phenotype (%): 36% and 51%
  Population Mitotic Cells (%): 14% and 8%
  Population Normal (%): 95% and 89%
  Population Pyknosed Nuclei (%): 6% and 11%
  Population Tubulin-Different-Phenotype (%): 46% and 61%
  Total Cell Count: 237 and 118
U2OS; [3]
  Population Apoptotic (%): 96% and 94%
  Population Fragmented Nuclei (%): 43% and 40%
  Population Healthy Nuclei (%): 43% and 33%
  Population Hoechst High Intensity Objects (%): 7%
  Population Membrane Permeable-Phenotype (%): 10% and 16%
  Population Mitochondria Different-Phenotype (%): 10% and 25%
  Population Mitotic Cells (%): 4% and 5%
  Population Normal (%): 92%
  Population Pyknosed Nuclei (%): 13% and 25%
  Population Tubulin-Different-Phenotype (%): 6% and 16%
  Total Cell Count: 200 and 77
U2OS; [4]
  Population Apoptotic (%): 88% and 95%
  Population Fragmented Nuclei (%): 37% and 30%
  Population Healthy Nuclei (%): 50% and 49%
  Population Hoechst High Intensity Objects (%): 11% and 12%
  Population Membrane Permeable-Phenotype (%): 34% and 43%
  Population Mitochondria Different-Phenotype (%): 40% and 54%
  Population Mitotic Cells (%): 12% and 4%
  Population Normal (%): 88% and 87%
  Population Pyknosed Nuclei (%): 12% and 20%
  Population Tubulin-Different-Phenotype (%): 37% and 61%
  Total Cell Count: 229 and 128
U2OS; [5]
  Population Apoptotic (%): 95% and 100%
  Population Fragmented Nuclei (%): 56% and 59%
  Population Healthy Nuclei (%): 22% and 11%
  Population Hoechst High Intensity Objects (%): 16% and 12%
  Population Membrane Permeable-Phenotype (%): 30%
  Population Mitochondria Different-Phenotype (%): 14% and 20%
  Population Mitotic Cells (%): 4% and 0%
  Population Normal (%): 83% and 87%
  Population Pyknosed Nuclei (%): 21% and 28%
  Population Tubulin-Different-Phenotype (%): 26% and 10%
  Total Cell Count: 227 and 99
U2OS; [6]
  Population Apoptotic (%): 94% and 96%
  Population Fragmented Nuclei (%): 47% and 50%
  Population Healthy Nuclei (%): 31% and 25%
  Population Hoechst High Intensity Objects (%): 21% and 23%
  Population Membrane Permeable-Phenotype (%): 43% and 65%
  Population Mitochondria Different-Phenotype (%): 45% and 34%
  Population Mitotic Cells (%): 5% and 4%
  Population Normal (%): 78% and 76%
  Population Pyknosed Nuclei (%): 21% and 24%
  Population Tubulin-Different-Phenotype (%): 45% and 65%
  Total Cell Count: 223 and 134
Fibroblast; [1]
  Population Apoptotic (%): 58% and 50%
  Population Fragmented Nuclei (%): 15% and 21%
  Population Healthy Nuclei (%): 66% and 53%
  Population Hoechst High Intensity Objects (%): 4% and 6%
  Population Membrane Permeable-Phenotype (%): 0% and 5%
  Population Mitochondria Different-Phenotype (%): 9% and 13%
  Population Mitotic Cells (%): 41% and 50%
  Population Normal (%): 95% and 93%
  Population Pyknosed Nuclei (%): 18% and 24%
  Population Tubulin-Different-Phenotype (%): 52% and 47%
  Total Cell Count: 139 and 138
Fibroblast; [2]
  Population Apoptotic (%): 61% and 52%
  Population Fragmented Nuclei (%): 38% and 65%
  Population Healthy Nuclei (%): 44% and 24%
  Population Hoechst High Intensity Objects (%): 10% and 6%
  Population Membrane Permeable-Phenotype (%): 9% and 20%
  Population Mitochondria Different-Phenotype (%): 25% and 11%
  Population Mitotic Cells (%): 38% and 47%
  Population Normal (%): 89% and 93%
  Population Pyknosed Nuclei (%): 17% and 9%
  Population Tubulin-Different-Phenotype (%): 88% and 84%
  Total Cell Count: 136 and 227
Fibroblast; [3]
  Population Apoptotic (%): 56% and 46%
  Population Fragmented Nuclei (%): 16% and 29%
  Population Healthy Nuclei (%): 65% and 48%
  Population Hoechst High Intensity Objects (%): 2% and 3%
  Population Membrane Permeable-Phenotype (%): 1% and 6%
  Population Mitochondria Different-Phenotype (%): 20% and 10%
  Population Mitotic Cells (%): 43% and 53%
  Population Normal (%): 97% and 96%
  Population Pyknosed Nuclei (%): 17% and 22%
  Population Tubulin-Different-Phenotype (%): 60% and 55%
  Total Cell Count: 136 and 139
Fibroblast; [4]
  Population Apoptotic (%): 80%
  Population Fragmented Nuclei (%): 36% and 63%
  Population Healthy Nuclei (%): 42% and 27%
  Population Hoechst High Intensity Objects (%): 11% and 6%
  Population Membrane Permeable-Phenotype (%): 7% and 12%
  Population Mitotic Cells (%): 20%
  Population Normal (%): 88% and 93%
  Population Pyknosed Nuclei (%): 20% and 9%
  Population Tubulin-Different-Phenotype (%): 86% and 80%
  Total Cell Count: 138 and 218
Fibroblast; [5]
  Population Apoptotic (%): 46% and 37%
  Population Fragmented Nuclei (%): 27% and 36%
  Population Healthy Nuclei (%): 47% and 30%
  Population Hoechst High Intensity Objects (%): 8% and 7%
  Population Membrane Permeable-Phenotype (%): 1% and 5%
  Population Mitochondria Different-Phenotype (%): 20% and 24%
  Population Mitotic Cells (%): 53% and 62%
  Population Normal (%): 91% and 92%
  Population Pyknosed Nuclei (%): 25% and 32%
  Population Tubulin-Different-Phenotype (%): 66% and 45%
  Total Cell Count: 136 and 132
Fibroblast; [6]
  Population Apoptotic (%): 91% and 85%
  Population Fragmented Nuclei (%): 39% and 58%
  Population Healthy Nuclei (%): 39% and 30%
  Population Hoechst High Intensity Objects (%): 14% and 6%
  Population Membrane Permeable-Phenotype (%): 15% and 20%
  Population Mitochondria Different-Phenotype (%): 42% and 20%
  Population Mitotic Cells (%): 8% and 14%
  Population Normal (%): 85% and 93%
  Population Pyknosed Nuclei (%): 21% and 11%
  Population Tubulin-Different-Phenotype (%): 77% and 64%
  Total Cell Count: 134 and 192
HEK-293T; [1]
  Population Apoptotic (%): 66% and 65%
  Population Fragmented Nuclei (%): 9% and 8%
  Population Healthy Nuclei (%): 66% and 74%
  Population Hoechst High Intensity Objects (%): 14% and 11%
  Population Membrane Permeable-Phenotype (%): 0%
  Population Mitochondria Different-Phenotype (%): 82% and 88%
  Population Mitotic Cells (%): 33% and 34%
  Population Normal (%): 85% and 88%
  Population Pyknosed Nuclei (%): 24% and 16%
  Population Tubulin-Different-Phenotype (%): 75% and 57%
  Total Cell Count: 204 and 173
HEK-293T; [2]
  Population Apoptotic (%): 78% and 75%
  Population Fragmented Nuclei (%): 14%
  Population Healthy Nuclei (%): 55% and 67%
  Population Hoechst High Intensity Objects (%): 30% and 41%
  Population Membrane Permeable-Phenotype (%): 1% and 10%
  Population Mitochondria Different-Phenotype (%): 83% and 85%
  Population Mitotic Cells (%): 21% and 25%
  Population Normal (%): 69% and 58%
  Population Pyknosed Nuclei (%): 30% and 18%
  Population Tubulin-Different-Phenotype (%): 80% and 72%
  Total Cell Count: 249 and 224
HEK-293T; [3]
  Population Apoptotic (%): 91% and 77%
  Population Fragmented Nuclei (%): 10% and 13%
  Population Healthy Nuclei (%): 66% and 76%
  Population Hoechst High Intensity Objects (%): 14% and 15%
  Population Membrane Permeable-Phenotype (%): 0%
  Population Mitochondria Different-Phenotype (%): 80% and 86%
  Population Mitotic Cells (%): 8% and 22%
  Population Normal (%): 85% and 84%
  Population Pyknosed Nuclei (%): 22% and 10%
  Population Tubulin-Different-Phenotype (%): 61%
  Total Cell Count: 228 and 202
HEK-293T; [4]
  Population Apoptotic (%): 71% and 78%
  Population Fragmented Nuclei (%): 16% and 15%
  Population Healthy Nuclei (%): 44% and 54%
  Population Hoechst High Intensity Objects (%): 41% and 45%
  Population Membrane Permeable-Phenotype (%): 0% and 3%
  Population Mitochondria Different-Phenotype (%): 85% and 91%
  Population Mitotic Cells (%): 28% and 21%
  Population Normal (%): 58% and 54%
  Population Pyknosed Nuclei (%): 38% and 29%
  Population Tubulin-Different-Phenotype (%): 88% and 82%
  Total Cell Count: 237 and 207
HEK-293T; [5]
  Population Apoptotic (%): 82% and 61%
  Population Fragmented Nuclei (%): 12% and 17%
  Population Healthy Nuclei (%): 51% and 65%
  Population Hoechst High Intensity Objects (%): 18% and 21%
  Population Membrane Permeable-Phenotype (%): 1% and 0%
  Population Mitochondria Different-Phenotype (%): 88% and 84%
  Population Mitotic Cells (%): 17% and 38%
  Population Normal (%): 81% and 78%
  Population Pyknosed Nuclei (%): 35% and 17%
  Population Tubulin-Different-Phenotype (%): 68% and 59%
  Total Cell Count: 232 and 193
HEK-293T; [6]
  Population Apoptotic (%): 71% and 83%
  Population Fragmented Nuclei (%): 16% and 25%
  Population Healthy Nuclei (%): 46%
  Population Hoechst High Intensity Objects (%): 57% and 56%
  Population Membrane Permeable-Phenotype (%): 1% and 8%
  Population Mitochondria Different-Phenotype (%): 78% and 85%
  Population Mitotic Cells (%): 28% and 16%
  Population Normal (%): 42% and 43%
  Population Pyknosed Nuclei (%): 37% and 28%
  Population Tubulin-Different-Phenotype (%): 76% and 79%
  Total Cell Count: 262 and 238

From ChEMBL document CHEMBL5724801, “EUbOPEN Chemogenomics Library - Multiplex” (2024)
